ChEMBL document CHEMBL1649384, “Synthesis and antiproliferative activity of novel symmetrical alkylthio- and alkylseleno-imidocarbamates” (Eur J Med Chem, 2011)

Key:
[1] = Cytotoxicity against human MCF10A cells after 72 hrs by MTT assay; assay type: cell-based, MCF-10A; details: for GI50 at 72 h: MCF10A cells; for LC50 / TGI: mcf-10a, 72 h
Summary of the method: (§1)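 Cells seeded per well: Hep-G2 1×10⁴, HT-29 4×10³, K-562 4×10³, MCF-7 1.2×10⁴, MCF-10A 7×10³, PC-3 2×10³. MCF-10A were grown in supplemented MEBM at 37 °C, 5% CO₂. Five concentrations were tested between 0.01 and 100, with 72 h exposure. Formazan was read by A590. GI₅₀ was taken relative to untreated controls, from at least three independent experiments.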

[2] = system: PC-3; assay: Cytotoxicity against human PC3 cells after 72 hrs by MTT assay; assay type: functional; details: PC-3, 72 h; for CC50: read-out: LC50 (the source's name); summary of the method: as §1
[3] = system: MCF7; assay: Cytotoxicity against human MCF7 cells after 72 hrs by MTT assay; assay type: functional; details: MCF7, 72 h; summary of the method: as §1
[4] = system: HT-29; assay: Cytotoxicity against human HT-29 cells after 72 hrs by MTT assay; assay type: functional; details: HT-29, 72 h; for CC50: read-out: LC50 (the source's name); summary of the method: as §1
[5] = system: K562; assay: Cytotoxicity against human K562 cells after 72 hrs by MTT assay; assay type: functional; details: K562, 72 h; for CC50: read-out: LC50 (the source's name); summary of the method: as §1
[6] = system: HepG2; assay: Cytotoxicity against human HepG2 cells after 72 hrs by MTT assay; assay type: functional; details: HepG2, 72 h; for CC50: read-out: LC50 (the source's name); summary of the method: as §1
[7] = system: HT-29; assay: Cytotoxicity against human HT-29 cells after 72 hrs by CV method; assay type: functional; details: HT-29, 72 h
Summary of the method: (§2)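 Crystal violet check of the MTT data: eight concentrations between 0.01 and 100, with 72 h exposure. Cells were fixed in 4% formaldehyde for at least 20 min, then stained with 0.1% crystal violet for 30 min. GI₅₀ is the concentration halving growth relative to untreated controls.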

[8] = system: PC-3; assay: Cytotoxicity against human PC3 cells after 72 hrs by CV method; assay type: functional; details: PC-3, 72 h; summary of the method: as §2
[9] = system: MCF7; assay: Induction of apoptosis in human MCF7 cells assessed as accumulation at subG1 phase at 15 uM after 48 hrs by DNA flow cytometric assay; assay type: functional
Summary of the method: (§3)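 Exponentially growing MCF-7 cells were given compound or vehicle, with camptothecin as positive control. Cells were fixed in 1% paraformaldehyde in PBS pH 7.4 on ice for 1 h, then in 70% ethanol at −20 °C for 30 min. They were stained with PI/RNase for 30 min at RT in the dark. DNA content was measured by flow cytometry as % of total cells. Mean ± SEM of three independent experiments, duplicate wells.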

[10] = system: MCF7; assay: Induction of apoptosis in human MCF7 cells assessed as accumulation at subG1 phase at 15 uM after 24 hrs by DNA flow cytometric assay; assay type: functional; summary of the method: as §3
[11] = system: MCF7; assay: Induction of apoptosis in human MCF7 cells assessed as accumulation at G0/G1 phase at 15 uM after 24 hrs by DNA flow cytometric assay; assay type: functional; summary of the method: as §3
[12] = system: MCF7; assay: Induction of apoptosis in human MCF7 cells assessed as accumulation at G2/M phase at 15 uM after 24 hrs by DNA flow cytometric assay; assay type: functional; summary of the method: as §3
[13] = system: MCF7; assay: Induction of apoptosis in human MCF7 cells assessed as accumulation at S phase at 15 uM after 48 hrs by DNA flow cytometric assay; assay type: functional; summary of the method: as §3
[14] = system: MCF7; assay: Induction of apoptosis in human MCF7 cells assessed as accumulation at G2/M phase at 15 uM after 48 hrs by DNA flow cytometric assay; assay type: functional; summary of the method: as §3
[15] = system: MCF7; assay: Induction of apoptosis in human MCF7 cells assessed as accumulation at G0/G1 phase at 15 uM after 48 hrs by DNA flow cytometric assay; assay type: functional; summary of the method: as §3
[16] = system: MCF7; assay: Induction of apoptosis in human MCF7 cells assessed as apoptotic cells at 15 uM after 48 hrs by TUNEL assay; assay type: functional
Summary of the method: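 TUNEL (Apo-Direct) on MCF-7 cells treated with compound or vehicle, with camptothecin as positive control. Cells were fixed in paraformaldehyde and then ethanol, labelled with FITC-dUTP for 1 h at 37 °C, counterstained with PI/RNase, and analysed by flow cytometry. Read-out is % apoptotic cells, mean ± SEM of three independent experiments in duplicate wells.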

[17] = system: MCF7; assay: Induction of apoptosis in human MCF7 cells assessed as accumulation at S phase at 15 uM after 24 hrs by DNA flow cytometric assay; assay type: functional; summary of the method: as §3

Structure (SMILES)	GI50 at 72 h [1]	LC50 [1]	TGI [1]	GI50 [2]	TGI [2]	CC50 [2]	GI50 [3]	LC50 [3]	TGI [3]	GI50 [4]	TGI [4]	CC50 [4]	GI50 [5]	TGI [5]	CC50 [5]	GI50 [6]	TGI [6]	CC50 [6]	GI50 [7]	GI50 [8]	other results
CS/C(=N\C(=O)c1ccco1)NC(=O)c1ccco1	8.22 µM	85.69 µM	46.52 µM	56.2 µM	> 100 µM	> 100 µM	56100 nM	> 100 µM	> 100 µM	77100 nM	> 100 µM	> 100 µM	64.8 µM	> 100 µM	> 100 µM	> 100 µM	> 100 µM	> 100 µM	–	–	–
CS/C(=N\C(=O)c1cccs1)NC(=O)c1cccs1	19.7 µM	90.5 µM	55.1 µM	39 µM	98.2 µM	> 100 µM	44500 nM	> 100 µM	89 µM	77900 nM	> 100 µM	> 100 µM	72.6 µM	> 100 µM	> 100 µM	> 100 µM	> 100 µM	> 100 µM	–	–	–
CS/C(=N\C(=O)c1sccc1Cl)NC(=O)c1sccc1Cl	0.09 µM	64.11 µM	23.72 µM	24.7 µM	57.4 µM	90.1 µM	10300 nM	> 100 µM	57.1 µM	35600 nM	> 100 µM	> 100 µM	37 µM	78.9 µM	> 100 µM	65.2 µM	> 100 µM	> 100 µM	–	–	–
C[Se]/C(=N\C(=O)c1ccco1)NC(=O)c1ccco1	5.94 µM	98.07 µM	40.16 µM	0.36 µM	56.7 µM	> 100 µM	30 nM	> 100 µM	88.9 µM	0.05 nM	> 100 µM	> 100 µM	8.78 µM	> 100 µM	> 100 µM	0.76 µM	8.66 µM	> 100 µM	1 µM	0.16 µM	–
C[Se]/C(=N\C(=O)c1sccc1Cl)NC(=O)c1sccc1Cl	3.16 µM	7.82 µM	5.49 µM	0.97 µM	7.03 µM	> 100 µM	300 nM	> 100 µM	31.2 µM	4.9 nM	> 100 µM	> 100 µM	4.81 µM	28.5 µM	90 µM	0.69 µM	4.02 µM	8.67 µM	0.0059 µM	0.24 µM	–
C[Se]/C(=N\C(=O)c1csc([N+](=O)[O-])c1)NC(=O)c1csc([N+](=O)[O-])c1	1.95 µM	7.53 µM	4.74 µM	0.1 µM	7.09 µM	> 100 µM	0.76 nM	> 100 µM	28.1 µM	0.63 nM	> 100 µM	> 100 µM	4.98 µM	> 100 µM	> 100 µM	0.62 µM	1.55 µM	10 µM	7.1 µM	0.11 µM	–
C[Se]/C(=N\C(=O)c1ccno1)NC(=O)c1ccno1	2.89 µM	63.94 µM	15.41 µM	0.09 µM	39.3 µM	> 100 µM	0.09 nM	> 100 µM	57.5 µM	0.79 nM	> 100 µM	> 100 µM	0.87 µM	45.6 µM	> 100 µM	0.51 µM	9.35 µM	> 100 µM	4.9 µM	0.03 µM	–
C[Se]/C(=N\C(=O)c1cnc2ccccc2c1)NC(=O)c1cnc2ccccc2c1	20.3 µM	83.86 µM	52.1 µM	2.33 µM	43.6 µM	> 100 µM	660 nM	60.7 µM	8.03 µM	200 nM	> 100 µM	> 100 µM	3.8 µM	29.9 µM	74.8 µM	4.16 µM	23.7 µM	87.8 µM	0.46 µM	1.42 µM	Activity [9]: 11.34%; Activity [10]: 10.29%; Activity [11]: 73.06%; Activity [12]: 7.21%; Activity [13]: 32.68%; Activity [14]: 19.97%; Activity [15]: 32.87%; Activity [16]: 27.19%; Activity [17]: 8.1%
C[Se]/C(=N\C(=O)c1cc(-c2ccccc2)nc2ccccc12)NC(=O)c1cc(-c2ccccc2)nc2ccccc12	0.71 µM	76.9 µM	20.05 µM	3.97 µM	40.2 µM	> 100 µM	490 nM	> 100 µM	7.52 µM	460 nM	90.7 µM	90.7 µM	5.8 µM	30.6 µM	73 µM	4.54 µM	10.1 µM	65.4 µM	0.85 µM	3.72 µM	–
